Measured values taken from ChEMBL document CHEMBL1828575, “Design, synthesis and antiproliferative activities of biarylolefins based on polyhydroxylated and carbohydrate scaffolds” (Eur J Med Chem, 2011).

Experiments:
Format in all cases: functional
MDA-MB-435 [1] = assay: Cytotoxicity against human MDA-MB-435 cells assessed as cellular growth at 10 uM after 48 hrs by SRB assay
Procedure, shortened: (§1)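 NCI-60 panel lines grown in RPMI 1640 with 5% FBS and 2 mM L-glutamine. Plated at 5000–40,000 cells/well and preincubated 24 h at 37 °C, 5% CO₂, with time-zero plates fixed in TCA. Compounds, dissolved in DMSO and diluted in medium, were applied for 48 h. Cells were TCA-fixed (10% final for adherent, 16% for suspension) and stained with 0.4% SRB in 1% acetic acid. Dye was solubilised in 10 mM Tris base and read at 515 nm; growth was expressed as a percentage of untreated control.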

Malme-3M = assay: Cytotoxicity against human MALME-3M cells assessed as cellular growth at 10 uM after 48 hrs by SRB assay; procedure, shortened: as §1
T47D [2] = assay: Cytotoxicity against human T47D cells assessed as cellular growth at 10 uM after 48 hrs by SRB assay; procedure, shortened: as §1
HOP-62 = assay: Cytotoxicity against human HOP62 cells assessed as cellular growth at 10 uM after 48 hrs by SRB assay
Procedure, shortened: (§2)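 NCI60 single-dose screen of cells in RPMI 1640 with 5% FBS and 2 mM L-glutamine, preincubated 24 h at 37 °C, 5% CO₂. Cells were then exposed 48 h to compound added from DMSO stock. TCA-fixed, stained with 0.4% SRB in 1% acetic acid, dye solubilised in 10 mM Tris base and read at 515 nm. Growth is given as percent of untreated control.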

HCT-15 = assay: Antiproliferative activity against human HCT15 cells after 48 hrs by SRB assay; settings: HCT-15, 48 h
Procedure, shortened: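 NCI60 screen: cells grown in RPMI 1640 with 5% FBS and 2 mM L-glutamine, plated at 5000–40,000 cells/well by doubling time, preincubated 24 h at 37 °C with 5% CO2. Compounds were diluted from DMSO stocks and given for 48 h, at five concentrations for dose response. A time-zero plate was TCA-fixed. Cells were TCA-fixed, stained with 0.4% SRB and read at 515 nm, with growth expressed relative to untreated controls.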

IGROV-1 = assay: Cytotoxicity against human IGROV1 cells assessed as cellular growth at 10 uM after 48 hrs by SRB assay; procedure, shortened: as §2
EKVX = assay: Antitumor activity against human EKVX cells after 48 hrs by SRB assay
Procedure, shortened: (§3)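 NCI60 panel in RPMI 1640 with 5% FBS and 2 mM L-glutamine. Cells were plated at 5000–40,000/well by doubling time, held 24 h, then time-zero plates were TCA-fixed. Five concentrations (10-fold or half-log dilutions of DMSO stocks) were applied for 48 h at 37 °C, 5% CO2. Cells were fixed with cold TCA (10% final adherent, 16% suspension) and stained with 0.4% SRB. Bound dye was dissolved in 10 mM Tris and read at 515 nm. GI50, TGI and LC50 were calculated per line.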

SW-620 = assay: Antitumor activity against human SW620 cells after 48 hrs by SRB assay; settings: SW-620, 48 h
Procedure, shortened: (§4)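 NCI60 panel cells grown in RPMI 1640 with 5% FBS and 2 mM L-glutamine, plated at 5000–40,000 cells/well and preincubated 24 h at 37 °C, 5% CO₂. Compound was added from DMSO at five concentrations, 10-fold or 1/2 log dilutions, then incubated 48 h.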

UACC-62 = assay: Antitumor activity against human UACC62 cells after 48 hrs by SRB assay; settings: UACC-62, 48 h; procedure, shortened: as §4
RXF 393 = assay: Antitumor activity against human RXF393 cells after 48 hrs by SRB assay; settings: RXF 393, 48 h; for CC50: read-out: LC50 (the source's name); procedure, shortened: as §3
MCF7 = assay: Cytotoxicity against human MCF7 cells assessed as cellular growth at 10 uM after 48 hrs by SRB assay; procedure, shortened: as §1
T47D [3] = assay: Antitumor activity against human T47D cells after 48 hrs by SRB assay; procedure, shortened: as §4
UACC-257 = assay: Cytotoxicity against human UACC257 cells assessed as cellular growth at 10 uM after 48 hrs by SRB assay; procedure, shortened: as §1
CAKI-1 = assay: Cytotoxicity against human Caki1 cells assessed as cellular growth at 10 uM after 48 hrs by SRB assay; procedure, shortened: as §2
MDA-MB-231 = assay: Cytotoxicity against human MDA-MB-231 cells assessed as cellular growth at 10 uM after 48 hrs by SRB assay; procedure, shortened: as §1
NCI-H23 [4] = assay: Cytotoxicity against human NCI-H23 cells assessed as cellular growth at 10 uM after 48 hrs by SRB assay; procedure, shortened: as §1
PC-3 [5] = assay: Antitumor activity against human PC3 cells after 48 hrs by SRB assay; settings: PC-3, 48 h; procedure, shortened: as §3
MDA-MB-435 [6] = assay: Antitumor activity against human MDA-MB-435 cells after 48 hrs by SRB assay; settings: MDA-MB-435, 48 h; for CC50: read-out: LC50 (the source's name); procedure, shortened: as §3
ACHN = assay: Cytotoxicity against human ACHN cells assessed as cellular growth at 10 uM after 48 hrs by SRB assay; procedure, shortened: as §2
NCI-H23 [7] = assay: Antitumor activity against human NCI-H23 cells after 48 hrs by SRB assay; settings: NCI-H23, 48 h; procedure, shortened: as §3
PC-3 [8] = assay: Cytotoxicity against human PC3 cells assessed as cellular growth at 10 uM after 48 hrs by SRB assay; procedure, shortened: as §1
SK-MEL-2 = assay: Cytotoxicity against human SK-MEL-2 cells assessed as cellular growth at 10 uM after 48 hrs by SRB assay; procedure, shortened: as §1
M14 = assay: Antitumor activity against human M14 cells after 48 hrs by SRB assay; settings: M14, 48 h; procedure, shortened: as §3
[9] = read-out: LC50 (the source's name)
[10] = read-out: pLC50 (the source's name) (converted)

## COc1ccc(/C(=C2\O[C@@H]([C@H]3COC(C)(C)O3)[C@H]3OC(C)(C)O[C@@H]23)c2cc(OC)c(OC)c(OC)c2)cc1O
MDA-MB-435 [1]
  Activity: -10.2%
Malme-3M
  Activity: 69.57%
T47D [2]
  Activity: 115.08%
HOP-62
  Activity: 91.26%
HCT-15; [9]
  CC50: > 100 µM
HCT-15; [10]
  CC50: > 100 µM
IGROV-1
  Activity: 92.61%
EKVX; read-out: GI50
  GI50: 37.4 µM
EKVX; [9]
  CC50: > 100 µM
EKVX; read-out: TGI
  TGI: > 100 µM
EKVX; read-out: pGI50 (converted)
  GI50: 37.2 µM
EKVX; [10]
  CC50: > 100 µM
EKVX; read-out: pTGI
  TGI: > 100 µM
SW-620; read-out: GI50
  GI50: 7.28 µM
SW-620; [9]
  CC50: > 100 µM
SW-620; read-out: TGI
  TGI: > 100 µM
SW-620; read-out: pGI50 (converted)
  GI50: 7.24 µM
SW-620; [10]
  CC50: > 100 µM
SW-620; read-out: pTGI
  TGI: > 100 µM
UACC-62; read-out: GI50
  GI50: 22.9 µM
UACC-62; [9]
  CC50: > 100 µM
UACC-62; read-out: TGI
  TGI: 57.6 µM
UACC-62; read-out: pGI50 (converted)
  GI50: 22.9 µM
UACC-62; [10]
  CC50: > 100 µM
UACC-62; read-out: pTGI (converted)
  TGI: 57.5 µM
RXF 393
  GI50: 2540 nM
  TGI: 5.99 µM
  CC50: 32.6 µM
MCF7
  Activity: 60.66%
T47D [3]; read-out: GI50
  GI50: 63.6 µM
T47D [3]; [9]
  CC50: > 100 µM
T47D [3]; read-out: TGI
  TGI: > 100 µM
T47D [3]; read-out: pGI50 (converted)
  GI50: 44.7 µM
T47D [3]; [10]
  CC50: > 100 µM
T47D [3]; read-out: pTGI (converted)
  TGI: > 100 µM
UACC-257
  Activity: 126.04%
CAKI-1
  Activity: 110.64%
MDA-MB-231
  Activity: 54.45%
NCI-H23 [4]
  Activity: 81.18%
PC-3 [5]; [9]
  CC50: > 100 µM
PC-3 [5]; read-out: TGI
  TGI: > 100 µM
PC-3 [5]; read-out: pGI50 (converted)
  GI50: 4.17 µM
PC-3 [5]; [10]
  CC50: > 100 µM
PC-3 [5]; read-out: pTGI
  TGI: > 100 µM
MDA-MB-435 [6]
  GI50: 3610 nM
  TGI: 17.5 µM
  CC50: > 100 µM
ACHN
  Activity: 49.46%
NCI-H23 [7]; read-out: GI50
  GI50: 21.8 µM
NCI-H23 [7]; [9]
  CC50: > 100 µM
NCI-H23 [7]; read-out: TGI
  TGI: 74.9 µM
NCI-H23 [7]; read-out: pGI50 (converted)
  GI50: 20.9 µM
NCI-H23 [7]; [10]
  CC50: > 100 µM
NCI-H23 [7]; read-out: pTGI (converted)
  TGI: 74.1 µM
PC-3 [8]
  Activity: 29.4%

## COc1ccc(/C(=C2/O[C@@H]([C@H]3COC(C)(C)O3)[C@H]3OC(C)(C)O[C@@H]23)c2cc(OC)c(OC)c(OC)c2)cc1O
MDA-MB-435 [1]
  Activity: 44.7%
T47D [2]
  Activity: 120.98%
HOP-62
  Activity: 48.49%
EKVX; read-out: GI50
  GI50: 5.57 µM
EKVX; [9]
  CC50: > 100 µM
EKVX; read-out: TGI
  TGI: > 100 µM
EKVX; read-out: pGI50 (converted)
  GI50: 56.2 µM
EKVX; [10]
  CC50: > 100 µM
EKVX; read-out: pTGI
  TGI: > 100 µM
SW-620; read-out: GI50
  GI50: 4.05 µM
SW-620; [9]
  CC50: > 100 µM
SW-620; read-out: TGI
  TGI: > 100 µM
SW-620; read-out: pGI50 (converted)
  GI50: 4.07 µM
SW-620; [10]
  CC50: > 100 µM
SW-620; read-out: pTGI
  TGI: > 100 µM
UACC-62; read-out: GI50
  GI50: 5.79 µM
UACC-62; [9]
  CC50: > 100 µM
UACC-62; read-out: TGI
  TGI: > 100 µM
UACC-62; read-out: pGI50 (converted)
  GI50: 57.5 µM
UACC-62; [10]
  CC50: > 100 µM
UACC-62; read-out: pTGI (converted)
  TGI: > 100 µM
SK-MEL-2
  Activity: 103.26%
RXF 393
  GI50: 2120 nM
  TGI: 5.89 µM
  CC50: 29.8 µM
T47D [3]; read-out: GI50
  GI50: 2.51 µM
T47D [3]; [9]
  CC50: > 100 µM
T47D [3]; read-out: TGI
  TGI: > 100 µM
T47D [3]; read-out: pGI50 (converted)
  GI50: 25.1 µM
T47D [3]; [10]
  CC50: > 100 µM
T47D [3]; read-out: pTGI (converted)
  TGI: > 100 µM
UACC-257
  Activity: 107.04%
CAKI-1
  Activity: 93.05%
M14; read-out: GI50
  GI50: 2400 nM
M14; [9]
  CC50: > 100 µM
M14; read-out: TGI
  TGI: 5.9 µM
M14; read-out: pGI50 (converted)
  GI50: 2400 nM
M14; [10]
  CC50: > 100 µM
M14; read-out: pTGI (converted)
  TGI: 5.89 µM
MDA-MB-231
  Activity: 43.9%
NCI-H23 [4]
  Activity: 72.29%
PC-3 [5]; read-out: GI50
  GI50: 5.11 µM
PC-3 [5]; [9]
  CC50: > 100 µM
PC-3 [5]; read-out: TGI
  TGI: > 100 µM
PC-3 [5]; read-out: pGI50 (converted)
  GI50: 5.13 µM
PC-3 [5]; [10]
  CC50: > 100 µM
PC-3 [5]; read-out: pTGI
  TGI: > 100 µM
MDA-MB-435 [6]
  GI50: 1480 nM
  TGI: 3.7 µM
  CC50: > 100 µM
ACHN
  Activity: 44.73%
NCI-H23 [7]; read-out: GI50
  GI50: 7.98 µM
NCI-H23 [7]; [9]
  CC50: > 100 µM
NCI-H23 [7]; read-out: TGI
  TGI: 46 µM
NCI-H23 [7]; read-out: pGI50 (converted)
  GI50: 7.94 µM
NCI-H23 [7]; [10]
  CC50: > 100 µM
NCI-H23 [7]; read-out: pTGI (converted)
  TGI: 45.7 µM
PC-3 [8]
  Activity: 30.63%
